Assay results: ChEMBL document CHEMBL1146217, “Growth inhibition of Mycobacterium bovis, Mycobacterium tuberculosis and Mycobacterium avium in vitro: effect of 1-beta-D-2'-arabinofuranosyl and 1-(2'-deoxy-2'-fluoro-beta-D-2'-ribofuranosyl) pyrimidine nucleoside analogs” (J Med Chem, 2007)
Converted amounts (≈) assume the structure as drawn.

Key:
[1] = test system: Mycobacterium avium; assay: Antimycobacterial activity against Mycobacterium avium ATCC 25291 at 100 ug/mL by microplate Alamar blue assay; type: functional
How it was run: (§1)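 MABA with M. bovis BCG, M. tuberculosis H37Ra or M. avium ATCC 25291. DMSO stocks (10 mg/mL) diluted in 7H9GC; final inoculum 2.5 × 10⁵ CFU/mL. Incubated 6 days, then alamar blue plus Tween 80 added and read by fluorescence after about 24 h. […]. Tested in triplicate at 100, 50, 10 and 1 µg/mL; two experiments, mean reported.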

[2] = test system: Mycobacterium tuberculosis; assay: Antimycobacterial activity against Mycobacterium tuberculosis H37Ra at 100 ug/mL by microplate Alamar blue assay; type: functional; how it was run: as §1
[3] = test system: Mycobacterium avium; assay: Antimycobacterial activity against Mycobacterium avium ATCC 25291 by microplate Alamar blue assay; type: functional
How it was run: (§2)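 Same alamar blue microplate setup (7H9GC, 2.5 × 10⁵ CFU/mL, 6 days, then dye read after about 24 h), using 2-fold compound dilutions. MIC90 is the lowest concentration giving about 90% inhibition relative to bacteria-only wells after background subtraction. Visual MIC is the lowest concentration preventing the blue-to-pink change.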

[4] = Toxicity against human foreskin fibroblast cells after 3 days by MTT test; type: cell-based
How it was run: (§3)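 MTT viability assay. Vero or HFF cells seeded at 2.5 × 10⁵ cells/well and left to attach 6-8 h. Exposed to compound at 100, 50, 25, 12.5, 6.3 and 1.5 µg/mL for 3 days at 37 °C, with a DMSO control. MTT added for 4 h, then solubilized overnight; absorbance read at 560-650 nm.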

[5] = test system: Mycobacterium tuberculosis; assay: Antimycobacterial activity against Mycobacterium tuberculosis H37Ra at 50 ug/mL by microplate Alamar blue assay; type: functional; how it was run: as §1
[6] = test system: Mycobacterium avium; assay: Antimycobacterial activity against Mycobacterium avium ATCC 25291 at 50 ug/mL by microplate Alamar blue assay; type: functional; how it was run: as §1
[7] = test system: Mycobacterium tuberculosis; assay: Antimycobacterial activity against Mycobacterium tuberculosis H37Ra at 1ug/mL by microplate Alamar blue assay; type: functional; how it was run: as §1
[8] = test system: Mycobacterium tuberculosis; assay: Antimycobacterial activity against Mycobacterium tuberculosis H37Ra by microplate Alamar blue assay; type: functional; how it was run: as §2
[9] = test system: Vero; assay: Toxicity against Vero cells after 3 days by MTT test; type: cell-based; details: chlorocebus sabaeus, 72 h; how it was run: as §3
[10] = test system: Mycobacterium tuberculosis; assay: Antimycobacterial activity against Mycobacterium tuberculosis H37Ra at 10 ug/mL by microplate Alamar blue assay; type: functional; how it was run: as §1
[11] = test system: Escherichia coli; assay: Antibacterial activity against Escherichia coli ATCC 25922 after 16 to 20 hrs by broth microdilution method; type: functional; details: Escherichia coli, ATCC 25922
How it was run: (§4)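 Broth microdilution MIC. Exponentially growing bacteria diluted in sterile liquid medium to a final inoculum of 1 × 10⁴ CFU/mL. Cultured with compound dilutions for 16-20 h; compounds tested at 100, 50, 10 and 1 µg/mL. MIC taken as the concentration giving 100% inhibition of bacterial growth.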

[12] = test system: Listeria monocytogenes; assay: Antibacterial activity Listeria monocytogenes ATCC 15313 after 16 to 20 hrs by broth microdilution method; type: functional; details: for MIC: Listeria monocytogenes, ATCC 15313; how it was run: as §4
[13] = test system: Salmonella typhimurium; assay: Antibacterial activity against Salmonella Typhimurium after 16 to 20 hrs by broth microdilution method; type: functional, Salmonella enterica subsp. enterica serovar Typhimurium; details: Salmonella enterica; how it was run: as §4
[14] = test system: Bacillus subtilis; assay: Antibacterial activity against Bacillus subtilis ATCC 6633 after 16 to 20 hrs by broth microdilution method; type: functional; details: Bacillus subtilis, ATCC 6633; how it was run: as §4
[15] = test system: Streptococcus pyogenes; assay: Antibacterial activity Streptococcus pyogenes ATCC 19615 after 16 to 20 hrs by broth microdilution method; type: functional; details: for MIC: Streptococcus pyogenes, ATCC 19615; how it was run: as §4
[16] = test system: Streptococcus pneumoniae; assay: Antibacterial activity Streptococcus pneumoniae ATCC 49619 after 16 to 20 hrs by broth microdilution method; type: functional; details: for MIC: Streptococcus pneumoniae, ATCC 49619; how it was run: as §4
[17] = test system: Staphylococcus aureus; assay: Antibacterial activity against Staphylococcus aureus ATCC 25923 after 16 to 20 hrs by broth microdilution method; type: functional; details: for MIC: Staphylococcus aureus, ATCC 25923; how it was run: as §4
[18] = test system: Enterococcus faecalis; assay: Antibacterial activity Enterococcus faecalis ATCC 29212 after 16 to 20 hrs by broth microdilution method; type: functional; details: for MIC: Enterococcus faecalis, ATCC 29212; how it was run: as §4
[19] = test system: Proteus vulgaris; assay: Antibacterial activity against Proteus vulgaris ATCC 49132 after 16 to 20 hrs by broth microdilution method; type: functional; how it was run: as §4
[20] = test system: Pseudomonas aeruginosa; assay: Antibacterial activity against Pseudomonas aeruginosa […] after 16 to 20 hrs by broth microdilution method; type: functional; details: Pseudomonas aeruginosa, ATCC 13048; how it was run: as §4
[21] = test system: Klebsiella aerogenes; assay: Antibacterial activity against Enterobacter aerogenes after 16 to 20 hrs by broth microdilution method; type: functional; details: Klebsiella aerogenes; how it was run: as §4
[22] = test system: Staphylococcus epidermidis; assay: Antibacterial activity against Staphylococcus epidermidis ATCC 14990 after 16 to 20 hrs by broth microdilution method; type: functional; details: for MIC: Staphylococcus epidermidis, ATCC 14990; how it was run: as §4

For `O=C(O)/C=C/c1cn([C@@H]2O[C@H](CO)[C@@H](O)[C@@H]2O)c(=O)[nH]c1=O`, the inhibition at 100 µg/mL [1] was 0% and the inhibition at 100 µg/mL [2] was 0%.
`O=C(O)C(I)C(O)c1cn([C@@H]2O[C@H](CO)[C@@H](O)[C@H]2F)c(=O)[nH]c1=O` (some centres undefined) gave an inhibition at 100 µg/mL [1] of 0% and an inhibition at 100 µg/mL [2] of 0%.
With `O=C(O)/C=C/c1cn([C@@H]2O[C@H](CO)[C@@H](O)[C@H]2F)c(=O)[nH]c1=O` the inhibition at 100 µg/mL [1] was 0% and the inhibition at 100 µg/mL [2] was 0%.
With `O=c1[nH]c(=O)n([C@@H]2O[C@H](CO)[C@@H](O)[C@@H]2O)cc1C(O)C(Br)Br` (some centres undefined) the inhibition at 100 µg/mL [1] was 0% and the inhibition at 100 µg/mL [2] was 0%.
With `CCCCCCCCCCC#Cc1cn([C@@H]2O[C@H](CO)[C@@H](O)[C@@H]2O)c(=O)[nH]c1=O` the inhibition at 100 µg/mL [1] was 100%, the MIC90 [3] was 50 µg/mL (≈ 122 µM) and the CC50 at 72 h [4] was over 100 µg/mL. The inhibition at 50 µg/mL [5] was 100%, the inhibition at 50 µg/mL [6] was 55% and the inhibition at 1 µg/mL [7] was 75%. For the same compound, the MIC90 [8] was 1 µg/mL (≈ 2.45 µM), the CC10 [9] was over 100 µg/mL and the inhibition at 10 µg/mL [10] was 100%. The inhibition at 100 µg/mL [2] was 100%.
For `CCCCCCCCCCCCC#Cc1cn([C@@H]2O[C@H](CO)[C@@H](O)[C@H]2F)c(=O)[nH]c1=O`, the inhibition at 100 µg/mL [1] was 20%, the CC50 at 72 h [4] was over 100 µg/mL and the MIC [11] was over 100 µg/mL. It also gave an inhibition at 50 µg/mL [5] of 100%, an MIC [12] of over 100 µg/mL and an MIC [13] of over 100 µg/mL. For the same compound, the MIC [14] was over 100 µg/mL, the MIC [15] was over 100 µg/mL and the MIC [16] was over 100 µg/mL. For the same compound, the MIC90 [8] was 10 µg/mL (≈ 22.8 µM), the Inhibition [17] was 100% and the MIC [17] was 100 µg/mL (≈ 228 µM). For the same compound, the MIC [18] was over 100 µg/mL, the MIC [19] was over 100 µg/mL and the CC10 [9] was over 100 µg/mL. It also gave an MIC [20] of over 100 µg/mL, an inhibition at 10 µg/mL [10] of 50% and an MIC [21] of over 100 µg/mL. For the same compound, the inhibition at 100 µg/mL [2] was 100%, the Inhibition [22] was 100% and the MIC [22] was 100 µg/mL (≈ 228 µM).
Compound `O=c1[nH]c(=O)n([C@@H]2O[C@H](CO)[C@@H](O)[C@H]2F)cc1Cl` has an inhibition at 100 µg/mL [1] of 0% and an inhibition at 100 µg/mL [2] of 20%.
`CCCc1ccc(C#Cc2cn([C@@H]3O[C@H](CO)[C@@H](O)[C@@H]3O)c(=O)[nH]c2=O)cc1` gave an inhibition at 100 µg/mL [1] of 25%, a CC50 at 72 h [4] of over 100 µg/mL and an inhibition at 50 µg/mL [5] of 50%. The MIC90 [8] was 100 µg/mL (≈ 259 µM), the CC10 [9] was over 100 µg/mL and the inhibition at 100 µg/mL [2] was 100%.
`CCCCCC#Cc1cn([C@@H]2O[C@H](CO)[C@@H](O)[C@H]2F)c(=O)[nH]c1=O` showed an inhibition at 100 µg/mL [1] of 0%, a CC50 at 72 h [4] of over 100 µg/mL and a CC10 [9] of over 100 µg/mL. For the same compound, the inhibition at 100 µg/mL [2] was 50%.
`CCCCCCCCCCCC#Cc1cn([C@@H]2O[C@H](CO)[C@@H](O)[C@H]2F)c(=O)[nH]c1=O` showed an inhibition at 100 µg/mL [1] of 100%, an MIC90 [3] of 50 µg/mL (≈ 118 µM) and a CC50 at 72 h [4] of over 100 µg/mL. For the same compound, the MIC [11] was over 100 µg/mL, the inhibition at 50 µg/mL [5] was 100% and the inhibition at 50 µg/mL [6] was 50%. The Inhibition [12] was 100%, the MIC [12] was 100 µg/mL (≈ 236 µM) and the MIC [13] was over 100 µg/mL. For the same compound, the MIC [14] was over 100 µg/mL, the Inhibition [15] was 100% and the MIC [15] was 100 µg/mL (≈ 236 µM). The Inhibition [16] was 100%, the MIC [16] was 100 µg/mL (≈ 236 µM) and the inhibition at 1 µg/mL [7] was 90%. The MIC90 [8] was 1 µg/mL (≈ 2.36 µM), the Inhibition [17] was 100% and the MIC [17] was 100 µg/mL (≈ 236 µM). It also gave an Inhibition [18] of 100%, an MIC [18] of 100 µg/mL (≈ 236 µM) and an MIC [19] of over 100 µg/mL. It also gave a CC10 [9] of over 100 µg/mL, an MIC [20] of over 100 µg/mL and an inhibition at 10 µg/mL [10] of 100%. The MIC [21] was over 100 µg/mL, the inhibition at 100 µg/mL [2] was 100% and the Inhibition [22] was 100%. The MIC [22] was 100 µg/mL (≈ 236 µM).
In the case of `Cc1cn([C@@H]2O[C@H](CO)[C@@H](O)[C@H]2F)c(=O)[nH]c1=S`, the inhibition at 100 µg/mL [1] is reported as 0% and the inhibition at 100 µg/mL [2] is reported as 25%.
`CCOC(=O)C(Br)C(O)c1cn([C@@H]2O[C@H](CO)[C@@H](O)[C@H]2F)c(=O)[nH]c1=O` (some centres undefined) showed an inhibition at 100 µg/mL [1] of 0% and an inhibition at 100 µg/mL [2] of 0%.
`O=c1[nH]c(=O)n([C@@H]2O[C@H](CO)[C@@H](O)[C@@H]2O)cc1C(O)CI` (some centres undefined) gave an inhibition at 100 µg/mL [1] of 0% and an inhibition at 100 µg/mL [2] of 0%.
`COC(CI)c1cn([C@@H]2O[C@H](CO)[C@@H](O)[C@@H]2O)c(=O)[nH]c1=O` (some centres undefined) gave an inhibition at 100 µg/mL [1] of 0% and an inhibition at 100 µg/mL [2] of 0%.
For `O=c1[nH]c(=O)n([C@@H]2O[C@H](CO)[C@@H](O)[C@@H]2O)cc1C(O)C(Cl)Cl` (some centres undefined), the inhibition at 100 µg/mL [1] was 0% and the inhibition at 100 µg/mL [2] was 0%.
